In PMC6160361 (Circulation, 2018):
Read-outs that look alike come from different tables or passages of the source.

Experiments:
[1] = Plasma lipid analysis of vaccinated Apoe^−/− mice; type: in vivo, mouse; details: Supplementary Figure 6; 1xCFA + 4xIFA
Summary of the method: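 Apoe−/− mice immunised 1xCFA + 4xIFA. Whole blood taken by cardiac puncture into EDTA at organ harvest and spun at 3000 × g for 15 min at 4°C. Plasma supernatant stored at −80°C to limit freeze/thaw, then sent for external lipid analysis.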

peritoneal CD4^+ T cells [2] = assay: TCR activation; type: in vivo, mouse
peritoneal Tregs = assay: IL-10 production and Nrp-1 of Tregs after p18 immunization; type: in vivo, mouse; details: N=7
Apoe^−/− mice = assay: Aortic atherosclerosis; type: in vivo, mouse; details: 50 μg p18, 1xCFA + 4xIFA, western diet 13 weeks; vs adjuvant only; N=8-9
[3] = test system: p18-specific CD4^+ T cells in human PBMC; assay: DRB1*07:01-p18 tetramer staining of human PBMC by flow cytometry; type: cell-based; details: sCVD N=14, no sCVD N=15
DRB1*04:01 = DRB1*04:01 (Homo sapiens, UniProt P01903+P01911, A100K/A169T/F76Y/I96L/K127E/L162R/M171V/N62H/P40V/Q125Y/R42H/S133A/S149N/S66Y/V115G/V209L/W38E); assay: MHC class II competitive binding assay, DRB1*04:01; details: experimental competitive peptide binding
Summary of the method: (§1)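 Competitive inhibition assay using purified MHC class II molecules and a high-affinity radiolabelled MHC class II ligand. Binding given as IC50, taken as an approximation of Kd under the assay conditions. Test peptide stock in DMSO at 20 mg/ml, stored at −80°C.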

peritoneal CD4^+ T cells [4] = type: in vivo, mouse; details: 1x CFA and 1x IFA, N=9-10
[5] = test system: p18:I-A^b+CD4^+ T cells (spleen); assay: p18:I-A^b tetramer staining of splenic CD4^+ T cells; type: in vivo, mouse
DRB1*07:01 = DRB1*07:01 (Homo sapiens, UniProt P01903+P01911, A100R/A102G/A103Q/D57E/D86V/E43K/F76Y/K127E/L162R/M171V/P40G/Q125H/Q99D/R33Q/R42Y/R54Q/S133A/S66F/T210M/V115G/Y107V/Y59L/Y89S); assay: MHC class II competitive inhibition binding assay, DRB1*07:01; details: experimental competitive peptide binding
Summary of the method: as §1

[6] = test system: DRB1*07:01-p18^+CD4^+ T cells; type: cell-based, human
peritoneal CD4^+ T cells [7] = type: in vivo, mouse
[8] = test system: p18:I-A^b+CD4^+ T cells (peritoneal); assay: p18:I-A^b tetramer staining of peritoneal CD4^+ T cells, Nur77^GFP Apoe^−/− mice; type: in vivo, mouse
splenic CD4^+ T cells = assay: IL-10 ELISPOT of splenic CD4^+ T cells restimulated with p18; type: cell-based, mouse; details: splenic CD4^+ T cells with antigen presenting cells and p18, 24 hours; 1xCFA and 1xIFA; N=9-10
p18 = details: vaccinated Apoe^−/− mice; Supplementary Figure 7
DRB1*13:02 = DRB1*13:02 (Homo sapiens, UniProt P01903+P01911, A100E/A169T/K41T/L162R/M171V/P40S/Q125H/Q178H/Q39Y/Q99D/R42S/S66N/T262R/V115G/W38E/Y61H); assay: MHC class II competitive binding assay, DRB1*13:02; details: experimental competitive peptide binding
Summary of the method: as §1

atherosclerosis patients = details: GLACIER trial; cited from earlier work
[9] = spleen, vaccinated Apoe^−/− mice

With SLFFSAQPFEITAST [p18] the plasma lipids [1] was “unchanged”, the “Nur77^GFP+ frequency among CD25^+FoxP3^+ Tregs vs all CD4^+ T cells” value (peritoneal CD4^+ T cells [2]; mice immunized with p18, 24 hours after restimulation) was “further elevated” and the “CD25^+FoxP3^+ Tregs in Nur77^GFP+ activated cell population” value (peritoneal CD4^+ T cells [2]; p18 immunized mice, N=5-6, adjuvant only showed a similar fraction) was “significantly enriched”. For the same molecule, the “IL-10-producing cells among all Tregs” value (peritoneal Tregs; FoxP3^+CD4^+ cells, vs adjuvant) was “significant expansion”, the “inducible Tregs (Nrp-1 negative) among classical Tregs” value (peritoneal Tregs) was “Most” and the “IL-10-producing iTregs (Nrp-1^−FoxP3^+CD4^+)” value (peritoneal Tregs; p18 immunized, from ~12%) was ~ 25%. The “reduction of lesion size, aortic arch” value (Apoe^−/− mice) was ~ 35%, the “reduction of lesion size, whole aorta” value (Apoe^−/− mice) was ~ 35% and the “trend in p18-specific CD4^+ T cells in sCVD patients vs no sCVD” value [3] was “did not reach statistical significance”. The “binding to DRB1*04:01” value (DRB1*04:01) was “binds”, the “abundance of Tregs in peritoneal cavity” value (peritoneal CD4^+ T cells [4]; Apoe^−/− mice on CD or WD) was “significantly increased” and the “FoxP3^+Tbet^+ cells in peritoneal cavity” value (peritoneal CD4^+ T cells [4]; CD or WD) was “increased”. The “FoxP3^+GATA3^+ cells in peritoneal cavity” value (peritoneal CD4^+ T cells [4]) was “only observed in mice fed CD and not in mice fed WD”, the “p18:I-A^b+CD4^+ T cells in spleen” value ([5]; IL-10^GFP Apoe^−/− mice, N=4-5) was “increased” and the “FoxP3 expression of splenic p18:I-A^b+CD4^+ T cells vs adjuvant” value ([5]; N=9-10) was “significantly more”. The “splenic bulk FoxP3^+CD4^+ T cells vs adjuvant only” value ([5]; data not shown) was “did not find a significant difference”, the “IL-10 production of p18:I-A^b+FoxP3^+CD4^+ T cells” value ([5]; spleen, IL-10^GFP Apoe^−/− mice, N=4-5) was “significantly more than in adjuvant-only controls” and the “IL-10 production of p18:I-A^b–FoxP3^+CD4^+ T cells” value ([5]; spleen, tetramer-negative, N=4-5) was “did not increase”. For the same molecule, the “central memory cells (CD62L^+CD44^+) among memory p18:I-A^b+CD4^+ T cells” value [5, 9] was 20%, the “effector memory cells (CD62L^−CD44^+) among memory p18:I-A^b+CD4^+ T cells” value [5, 9] was 80% and the “p18:I-A^b+CD4^+ T cells with memory phenotype (CD44^+)” value [5, 9] was “Most”. The “binding to DRB1*07:01” value (DRB1*07:01) was “binds”, the “Tregs co-expressing T-bet among DRB1*07:01-p18^+CD4^+ T cells” value ([6]; no sCVD) was 1.2±0.5% and the “FoxP3^+Rorγt^+ cells among p18-specific CD4^+ T cells” value ([6]; patients with sCVD) was “significant increase”. For the same molecule, the “Tregs co-expressing RORγt among DRB1*07:01-p18^+CD4^+ T cells” value ([6]; sCVD donors, mean ± SEM) was 8.8±3.7%, the “Tregs co-expressing T-bet among DRB1*07:01-p18^+CD4^+ T cells” value ([6]; sCVD patients) was 4.1±1.4% and the “Tregs co-expressing RORγt among DRB1*07:01-p18^+CD4^+ T cells” value ([6]; sCVD^− participants) was “almost undetectable”. For the same molecule, the “fraction of p18-specific CD4^+ T cells that are FoxP3^+ Tregs” value ([6]; women with no sCVD) was “most”, the “FoxP3 by intracellular staining of CD4^+ T cells” value (peritoneal CD4^+ T cells [7]; Apoe^−/− mice, peritoneal, N=6, compared with YFP result) was “gave a similar result” and the “CD25^+FoxP3^+CD4^+ T cells of all CD4^+ T cells” value (peritoneal CD4^+ T cells [7]; peritoneal cavity, FoxP3^YFPcreApoe^−/− mice, 2 weeks after immunization, 1xCFA s.c. + 1xIFA i.p., from ~6%, N=7) was ~ 12%. The “peritoneal p18:I-A^b+CD4^+ T cells, p18-immunized vs adjuvant” value ([8]; Apoe^−/− mice fed CD or WD, Supplementary Figure 5) was “did not observe any significant differences”, the “ApoB p18-specific (PE- and APC-double positive) CD4^+ T cells” value ([8]; increase vs adjuvant only, peritoneal, 1x CFA and 1x IFA, N=5-6) was ~ 3 -fold and the “CD25^+FoxP3^+ Tregs among p18:I-A^b+CD4^+ T cells” value ([8]; peritoneal, p18 immunized, N=5-6) was 40%. For the same molecule, the “Nur77^GFP+ cells among p18:I-A^b+CD4^+ T cells” value ([8]; peritoneal, N=5-6) was “highly enriched”, the “CD25^+FoxP3^+ Tregs among p18:I-A^b–CD4^+ T cells” value ([8]; tetramer-negative cells, peritoneal, p18 immunized, N=5-6) was 9% and the “IL-10^+ spots (ELISPOT) vs adjuvant only” value (splenic CD4^+ T cells) was “significantly more”. For the same molecule, the “IgG1 antibodies to p18 in plasma” value (p18) was “detected”, the “IgG2c antibodies to p18 in plasma” value (p18) was “detected” and the “binding to DRB1*13:02” value (DRB1*13:02) was “binds”.

B1: recombinant IgG1 antibody to oxLDL: recombinant IgG1 antibody to oxLDL infused in the GLACIER trial (antibody, chains of the INN, looked up, V domains shown)
VH: EVQLLESGGGLVQPGGSLRLSCAASGFTFSNAWMSWVRQAPGKGLEWVSSISVGGHRTYYADSVKGRSTISRDNSKNTLYLQMNSLRAEDTAVYYCARIRVGPSGGAFDYWGQGTLVTVSS
VL: QSVLTQPPSASGTPGQRVTISCSGSNTNIGKNYVSWYQQLPGTAPKLLIYANSNRPSGVPDRFSGSKSGTSASLAISGLRSEDEADYYCASWDASLNGWVFGGGTKLTVL
In the case of B1, the “efficacy in imaging studies” value (atherosclerosis patients) is listed as “failed to show efficacy”.
